ChEMBL document CHEMBL3797143, “Novel S1P1 receptor agonists - Part 5: From amino-to alkoxy-pyridines” (Eur J Med Chem, 2016)
Calls of active or inactive are those of the source. The calls are words filed in the database; no cut-off is given here.

What was measured:
[1] = Phototoxicity in Balb/c mouse 3T3 clone A31 cells assessed as inhibition of cell viability measured as photo irritancy factor at 0.05 to 100 uM preincubated for 1 hr followed by UVA irradiation measured after 24 hrs by neutral red uptake assay relative to control; assay type: functional
[2] = Plasma concentration in Wistar rat at 10 mg/kg administered via oral gavage measured after 3 hrs by LC-MS/MS analysis; assay type: ADME, organism-based
How it was run: (§1)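 Male Wistar rats received 10 mg/kg orally by gavage. Blood was drawn at the listed times into EDTA tubes, and plasma was prepared by centrifugation at 3000 g for 10 min at 4 °C. Limit of quantification 3 nM.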

[3] = target: Sphingosine 1-phosphate receptor 3 (Homo sapiens, UniProt Q99500); assay: Agonist activity at human recombinant S1PR3 expressed in CHO cell membranes incubated for 30 mins by [35S]GTPgammaS binding assay in presence of GDP; assay type: functional
How it was run: (§2)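 Membranes from CHO cells expressing recombinant human S1P1 or S1P3. Compounds were preincubated with membranes for 30 min at room temperature. Reaction stopped by filtration, membrane-bound 35S-GTPγS counted. Geometric mean of ≥3 independent runs.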

[4] = Half life in Wistar rat at 10 mg/kg administered via oral gavage by LC-MS/MS analysis; assay type: ADME, organism-based; conditions: in vivo
How it was run: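 Oral half-life was calculated from plasma concentrations measured in the lymphocyte-count study, in which male Wistar rats received 10 mg/kg orally. Plasma was prepared from EDTA blood by centrifugation at 3000 g for 10 min at 4 °C.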

[5] = Plasma concentration in Wistar rat at 10 mg/kg administered via oral gavage measured after 24 hrs by LC-MS/MS analysis; assay type: ADME, organism-based; how it was run: as §1
[6] = system: Rattus norvegicus; assay: Decrease in peripheral blood lymphocyte count in Wistar rat at 10 mg/kg administered via oral gavage measured after 3 hrs; assay type: functional; set-up: scale not given: the % may be the effect or the level left
How it was run: (§3)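 Male Wistar rats (RccHan:WIST) were given 10 mg/kg orally by gavage in vehicle containing 5% DMSO. Blood drawn by sublingual vein puncture under isoflurane before dosing and at the listed times after dosing. Lymphocytes counted on a haematology analyser. Results are % change from baseline, mean of 6-8 animals.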

[7] = Plasma concentration in Wistar rat at 10 mg/kg administered via oral gavage measured after 6 hrs by LC-MS/MS analysis; assay type: ADME, organism-based; how it was run: as §1
[8] = system: Rattus norvegicus; assay: Time duration of maximum lymphocyte count reduction in Wistar rat at 10 mg/kg administered via oral gavage; assay type: functional
How it was run: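 Duration of action is the latest sampling time at which maximal lymphocyte-count reduction was still seen. Male Wistar rats received 10 mg/kg orally, and blood lymphocytes were counted before dosing and at 3, 6 and 24 h (later times in some cases). Mean of 6-8 animals.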

[9] = system: Rattus norvegicus; assay: Decrease in peripheral blood lymphocyte count in Wistar rat at 10 mg/kg administered via oral gavage measured after 6 hrs; assay type: functional; set-up: scale not given: the % may be the effect or the level left; how it was run: as §3
[10] = Plasma concentration in Wistar rat at 10 mg/kg administered via oral gavage measured after 144 hrs by LC-MS/MS analysis; assay type: ADME, organism-based; how it was run: as §1
[11] = system: Rattus norvegicus; assay: Decrease in peripheral blood lymphocyte count in Wistar rat at 10 mg/kg administered via oral gavage measured after 144 hrs; assay type: functional; set-up: scale not given: the % may be the effect or the level left; how it was run: as §3
[12] = system: Rattus norvegicus; assay: Decrease in peripheral blood lymphocyte count in Wistar rat at 10 mg/kg administered via oral gavage measured after 96 hrs; assay type: functional; set-up: scale not given: the % may be the effect or the level left; how it was run: as §3
[13] = Plasma concentration in Wistar rat at 10 mg/kg administered via oral gavage measured after 96 hrs by LC-MS/MS analysis; assay type: ADME, organism-based; how it was run: as §1
[14] = Phototoxicity in Balb/c mouse 3T3 clone A31 cells assessed as AUC of UV spectra between 310 and 350 nm normalized to compound concentration at 0.05 to 100 uM preincubated for 1 hr followed by UVA irradiation measured after 24 hrs by neutral red uptake assay relative to control; assay type: functional
[15] = system: Rattus norvegicus; assay: Decrease in peripheral blood lymphocyte count in Wistar rat at 10 mg/kg administered via oral gavage measured after 24 hrs; assay type: functional; set-up: scale not given: the % may be the effect or the level left; how it was run: as §3
[16] = target: Sphingosine 1-phosphate receptor 1 (Homo sapiens, UniProt P21453); assay: Agonist activity at human recombinant S1PR1 expressed in CHO cell membranes incubated for 30 mins by [35S]GTPgammaS binding assay in presence of GDP; assay type: functional; how it was run: as §2
[17] = system: Rattus norvegicus; assay: Decrease in peripheral blood lymphocyte count in Wistar rat at 10 mg/kg administered via oral gavage measured after 48 hrs; assay type: functional; set-up: scale not given: the % may be the effect or the level left; how it was run: as §3
[18] = system: Rattus norvegicus; assay: Decrease in peripheral blood lymphocyte count in Wistar rat at 10 mg/kg administered via oral gavage measured after 72 hrs; assay type: functional; how it was run: as §3
[19] = Plasma concentration in Wistar rat at 10 mg/kg administered via oral gavage measured after 72 hrs by LC-MS/MS analysis; assay type: ADME, organism-based; how it was run: as §1

Sequence of Sphingosine 1-phosphate receptor 3 (Q99500 whole entry): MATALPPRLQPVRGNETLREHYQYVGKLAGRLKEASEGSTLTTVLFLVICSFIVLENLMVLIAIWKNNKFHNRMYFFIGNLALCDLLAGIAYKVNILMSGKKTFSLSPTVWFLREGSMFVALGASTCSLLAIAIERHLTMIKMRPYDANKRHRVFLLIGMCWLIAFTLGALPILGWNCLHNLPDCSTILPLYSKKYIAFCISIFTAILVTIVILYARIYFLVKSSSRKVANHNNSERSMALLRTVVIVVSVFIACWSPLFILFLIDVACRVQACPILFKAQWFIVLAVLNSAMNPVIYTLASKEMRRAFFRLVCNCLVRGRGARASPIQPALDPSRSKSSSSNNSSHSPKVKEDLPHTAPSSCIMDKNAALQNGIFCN
Sequence of Sphingosine 1-phosphate receptor 1 (P21453 whole entry): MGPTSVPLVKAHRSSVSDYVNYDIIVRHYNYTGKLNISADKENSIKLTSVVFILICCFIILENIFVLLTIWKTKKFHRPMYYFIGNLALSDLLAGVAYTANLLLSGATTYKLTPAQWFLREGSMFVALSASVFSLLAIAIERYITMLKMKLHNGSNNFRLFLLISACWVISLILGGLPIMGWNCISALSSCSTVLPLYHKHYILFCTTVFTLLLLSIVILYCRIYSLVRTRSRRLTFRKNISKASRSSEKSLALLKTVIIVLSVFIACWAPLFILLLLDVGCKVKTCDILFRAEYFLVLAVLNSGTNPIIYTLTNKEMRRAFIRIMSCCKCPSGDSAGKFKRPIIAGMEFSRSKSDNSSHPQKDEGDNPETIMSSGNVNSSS

| concentration at 3 h [2] [nM] | EC50 [3] [nM] | half-life [4] [h] | concentration at 24 h [5] [nM] | concentration at 6 h [7] [nM] | concentration at 144 h [10] [nM] | concentration at 96 h [13] [nM] | EC50 [16] [nM] | concentration at 72 h [19] [nM] | Structure (SMILES) | Ratio [1] | Activity [6] [%] | Time [8] [h] | Activity [9] [%] | Activity [11] [%] | Activity [12] [%] | Ratio [14] | Activity [15] [%] | Activity [17] [%] | Activity [18] |
| --- | --- | --- | --- | --- | --- | --- | --- | --- | --- | --- | --- | --- | --- | --- | --- | --- | --- | --- | --- |
| 2050 | 71 | 18 | 1070 | 1860 | 12 | 68 |  |  | CCc1cc(-c2noc(-c3cc(OC)nc(C4CCCC4)c3)n2)cc(C)c1OC[C@@H](O)CNC(=O)CO | 2.3 | 62 | 24 | 65 | 20 | 50 | 0.09 | 70 |  |  |
|  | 27 |  |  |  |  |  | 0.3 |  | CCc1cc(-c2noc(-c3cc(CC(C)C)nc(OC)c3)n2)cc(C)c1OC[C@@H](O)CNC(=O)CO |  | 57 | 48 | 59 |  |  |  | 66 | 59 |  |
| 750 | 96 | 9 | 46 | 470 |  |  | 0.4 | < 3 | CCc1cc(-c2noc(-c3cc(OC)nc(C(CC)CC)c3)n2)cc(C)c1OC[C@@H](O)CNC(=O)CO | 0.9 | 59 | 6 | 59 |  |  | 0.05 | 36 |  | Active |
